High-throughput results deposited in PubChem BioAssay by several laboratories.
Rin1-Abl PPI inh = inhibitors of Rin1-Abl protein binding, primary screen, biochemical, TR-FRET | inhibition, % at 7.35 µM | hit rate 0.4% among 360,000 | Tyrosine-protein kinase ABL1 (Homo sapiens) + Ras and Rab interactor 1 (Homo sapiens), …; in the data active = inhibition above about 5%, passing the limit was not always enough
SR-BI DiI-HDL act = activators of SR-BI mediated DiI-HDL uptake, primary screen, ldlA[mSR-BI] CHO cells, DiI fluorescence; hit rate 0.096% among 320,000; activation, % at 12.5 µM; 3 h; 100 = double the neutral-control signal;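 active = mean replicate activation of at least 60% and every replicate at or above 60%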
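System: LDL receptor-deficient CHO ldlA cells overexpressing murine SR-BI | Timing: 3 h uptake period with compound, 37 °C | Medium: HEPES-buffered (25 mM, pH 7.4) F12 plus 0.5% BSA | Dosing: Single-point compound dose | Signal: Bottom-read fluorescence, 550/595 nm | Read-out: Retained DiI signal reflecting DiI-HDL uptake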
GRK2 aptamer HTS = compounds blocking aptamer binding on GRK2 – biochemical, human GRK2, bead flow cytometry, HTS, primary screen; FAM-aptamer displacement from GRK2; inhibition of aptamer binding, % at 10 µM; hit rate 0.59% among 330,000; AID 488847, 2010;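 active = inhibition of aptamer binding above 40%, roughly 3 SD of noise, on plates passing a quality check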;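 also: median bead fluorescence of bound FAM aptamer so fluorescent compounds give negative values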
SR-BI HDL uptake = inhibitors of SR-BI mediated HDL lipid uptake, primary screen, ldlA[mSR-BI] cells, fluorescence, single point; ldlA[mSR-BI] CHO cells, DiI-HDL uptake fluorescence, 3 h; inhibition, % at 12.5 µM; hit rate 0.96% among 320,000; Scavenger receptor class B member 1 (Mus musculus), Q61009;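 active = mean replicate inhibition of at least 70% and a set share of replicates each scoring 70 or more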
Target sequence (Q61009 whole entry, looked up): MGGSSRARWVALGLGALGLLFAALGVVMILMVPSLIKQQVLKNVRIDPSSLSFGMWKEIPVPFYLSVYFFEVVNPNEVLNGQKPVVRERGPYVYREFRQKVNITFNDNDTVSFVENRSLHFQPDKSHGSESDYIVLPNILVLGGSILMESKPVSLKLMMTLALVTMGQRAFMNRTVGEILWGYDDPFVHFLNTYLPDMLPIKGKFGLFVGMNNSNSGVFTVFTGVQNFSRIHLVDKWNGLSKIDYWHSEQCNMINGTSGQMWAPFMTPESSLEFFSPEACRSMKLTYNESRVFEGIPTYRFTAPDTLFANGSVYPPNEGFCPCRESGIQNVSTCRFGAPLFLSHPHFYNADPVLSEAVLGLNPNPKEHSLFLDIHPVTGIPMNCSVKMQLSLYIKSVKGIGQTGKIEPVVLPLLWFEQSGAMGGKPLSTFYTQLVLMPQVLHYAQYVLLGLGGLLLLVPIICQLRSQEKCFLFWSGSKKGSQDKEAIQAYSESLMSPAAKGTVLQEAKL
A number is an active result; 0 = inactive; - = no result given. This is a sample that favours compounds with a hit; in the whole collection about 1.9% have one here.

SMILES	Rin1-Abl PPI inh	SR-BI DiI-HDL act	GRK2 aptamer HTS	SR-BI HDL uptake
CCOc1ccccc1NC(=O)Cn1nnc(C(=O)NCCc2ccc(OCC)c(OCC)c2)c1N	0	0	0	85.4
O=C(NCCCCNC(=O)c1ccccc1F)c1ccccc1F	0	0	0	75
COc1cc(/C=N/n2c(-c3ccc4c(c3)NC(=O)CO4)csc2=Nc2cccc(C)c2)ccc1O	0	0	0	83
CCCNC(=O)C1(C)CCCN(Cc2cc(-c3ccccc3)nn2C)C1 (centres undefined)	0	-	-	-
CC1(C(=O)NS(=O)(=O)Cc2ccccc2C(F)(F)F)CCN1C(=O)Cc1cccs1 (centres undefined)	0	-	-	-
COc1ccc(/C=C2\SC(=S)N(CCCC(=O)NNC(=O)c3ccccc3O)C2=O)cc1	0	0	0	109.6
NC(=S)N/N=C/c1ccc(-c2ccc(SC(F)F)cc2)o1	0	0	0	74
CN(C(=O)c1cccc(NC(=O)Cc2ccc(NC(=O)C3CCCN(C(=O)C4CCCC4)C3)cc2)c1)C1CCCCC1 (centres undefined)	0	0	-	83.4
CCc1cccc(C)c1NC(=O)CSc1nc2ccc(N3C(=O)c4ccccc4C3=O)cc2s1	0	0	0	0
Cc1ccccc1-n1c(SCC(=O)c2cc(C)n(C)c2C)nnc1-c1cccnc1	0	0	0	0
COc1ccccc1N1CCN(C(=O)CCC(=O)N2CCN(c3ccc(F)cc3)CC2)CC1	0	0	0	0
COc1ccc(-c2csc(C(C)(O)c3cccnc3)n2)cc1 (centres undefined)	0	-	-	-
O=C(NNC(=O)c1ccc2ccccc2c1O)c1cccs1	0	0	0	106
Cc1ccccc1Nc1c([N+](=O)[O-])ccc2c1=NC1(CCCCC1)N=2	0	0	0	82.6
CCCC(=O)N1CCC1(C)C(=O)NS(=O)(=O)c1ccccc1 (centres undefined)	0	-	-	-
Cc1cccc(N2C(=O)CC(SC(=Nc3ccccc3)Nc3ccccc3)C2=O)c1 (centres undefined)	0	0	0	74
COc1ccc(NC(=O)c2cc(-c3ccc(C)o3)nc3ccccc23)cc1OC	0	0	0	83
Cc1c(NC(=O)COC(=O)c2cc(-c3ccc(-c4ccccc4)cc3)nc3ccccc23)c(=O)n(-c2ccccc2)n1C	0	0	0	0
COc1cccc(-c2c(-c3cc(OC)cc(OC)c3)n(C)c3ccc(-c4ccc(OC)nc4)cc23)c1	0	0	0	0
CCCCC(=O)N(C)c1c(CC)nc2c(OCc3cc(Cl)cc(Cl)c3)cccn12	0	-	-	-
CCOc1ccc(CCNC(=O)C2CCN(c3nn4c(=O)cc(C)nc4s3)CC2)cc1OCC	0	0	0	72
Cc1ccc(-n2nc(C)cc2NC(=O)c2ccc(C)s2)cc1	0	0	0	87
CCn1ccc(C(=O)N2CCOCC2)n1	0	0	0	0
COC(=O)c1cc(C(=O)OCC(=O)c2ccc3c(c2)NC(=O)CO3)cc([N+](=O)[O-])c1	0	0	-	0
CSc1nsc(/C=C/Nc2ccc(O)cc2C)c1C#N	0	0	0	81
SMILES	Rin1-Abl PPI inh	SR-BI DiI-HDL act	GRK2 aptamer HTS	SR-BI HDL uptake
O=C(COC(=O)CNC(=O)c1ccc(Cl)cc1Cl)NCc1ccco1	0	89	0	0
Cc1ccc(-c2nc(CN(C)Cc3cccc4cnccc34)c(C)o2)s1	0	0	0	0
Cc1ccc(C)c(C(=O)COC(=O)c2cc(Cl)nc3ccccc23)c1	0	0	0	0
COc1cc(C(=O)N/N=C/c2ccc(OC(=O)c3ccccc3)c(OC)c2)ccc1O	0	0	0	0
COc1ccccc1N1CCN(C(=O)CCC(=O)N2CCN(c3ccccc3OC)CC2)CC1	0	0	0	70
Cc1cc(/C=C(\C#N)c2nc3ccccc3[nH]2)c(C)n1C	0	0	0	0
Cc1ccccc1C(=O)N1CCC1(C)C(=O)NC(C)C (centres undefined)	0	-	-	-
COc1cccc(Nc2nc(-c3cccc(N4C(=O)c5ccccc5C4=O)c3)cs2)c1	0	0	0	91
C=CCN(c1ccccc1OC)S(=O)(=O)c1ccc(Cl)c(C(=O)Nc2ccc(N3CCOCC3)cc2)c1	0	0	0	96
CN(C(=O)c1cccc(NC(=O)Cc2ccc(NC(=O)C3CCCN(C(=O)C4CCCC4)C3)cc2)c1)C1CC1 (centres undefined)	0	0	-	75.5
COc1ccc(Cl)cc1NC(=O)CN(C)C(=O)Cn1cnnn1	0	0	0	0
CCOC(=O)C1(C)CCCN(C(=O)c2ccc3c(c2)CCO3)C1 (centres undefined)	0	-	-	-
COc1ccc(/C=C2/SC(=S)N(CCCC(=O)Nc3ccccc3C(=O)O)C2=O)cc1	0	-	0	-
O=C(Nc1ccc(Cl)cc1)c1ccc2sc([C@@H]3O[C@H](CO)[C@@H](O)[C@H]3O)nc2c1	0	-	-	-
CCCN(C)C[C@@H]1Oc2ncc(Br)cc2C(=O)N([C@@H](C)CO)C[C@H]1C	0	-	-	-
Cc1ccccc1NC(=O)CCc1c(C)nn(-c2ccc(N3CCCCC3)nn2)c1C	0	0	0	82
N#Cc1ccccc1NC(=O)C1SC(=Nc2ccccc2)C(C(=O)Nc2ccc(Cl)cc2)=C1N (centres undefined)	0	0	0	107.8
C/C(=N\NC(=O)c1ccccc1)c1c(C)[nH]n(-c2ccccc2)c1=O	0	0	0	126
CCN(CC)S(=O)(=O)c1cccc(C(=O)N/N=C/c2ccccc2OCC(=O)O)c1	0	0	0	0
COc1ccccc1/C=C1\SC(=S)N(CCC(=O)NNC(=O)c2ccccc2O)C1=O	0	-	0	124.3
CCn1c(O)c(N=NC(=O)CNC(=O)c2cccnc2)c2ccccc21	0	-	-	-
CCOC(=O)C1=C(CN2CCN(C(=O)c3ccco3)CC2)NC(=O)NC1c1ccc(Cl)cc1 (centres undefined)	0	0	0	0
O=C(Nc1nc2ccc(Br)cc2s1)c1ccco1	0	0	0	93
CC1(C(=O)NS(=O)(=O)c2cccc(F)c2)CCN1C(=O)CC1CCCCC1 (centres undefined)	0	-	-	-
C[C@@H]1CN([C@H](C)CO)C(=O)CCCn2nncc2CO[C@@H]1CN(C)C(=O)NC1CCCCC1	0	-	-	-
O=C(CCn1c(=O)c2cccn2c2ccccc21)Nc1ccc(F)cc1	0	0	0	75
COc1ccc(NC(=O)c2cc3ccccc3cc2OC)cc1OC	0	0	0	70
O=C(O)C1=CCC=CC1C(=O)O (centres undefined)	0	-	-	-
